Experimental data gathered from unrelated publications.
Lines come from different studies, so protocols differ. Converted amounts (≈) assume the structure as drawn.

Structure (SMILES) | tested on | assay | system | conditions | measurement | value
CN(C)CCNC(=O)c1ccc(-c2nc3ccc4[nH]ncc4c3c3c2CCCC3)c(F)c1 | BJ | cell growth or viability | – | 72 h | GI50 | 9.72 µM
CC(=O)OCC1=C(C(=O)O)N2C(=O)[C@@H](NC(=O)Cc3cccs3)[C@H]2SC1 | Salmonella enterica | microbial growth, broth dilution | ATCC13076 TYPHIMURIUM | – | MIC | 3.12 µg/mL (≈ 7.88 µM)
Cc1n[nH]c2ccc3nc(-c4ccc(C(=O)NCCN(C)C)cc4)c4c(c3c12)CCCCC4 | BJ | cell growth or viability | – | 72 h | GI50 | > 10 µM
COc1ccc(N2N=C(C(C)=O)SC2=C(C#N)C(=O)c2ccc(Nc3cnccn3)cc2)cc1 | Salmonella enterica | microbial growth, broth dilution | ATCC13076 TYPHIMURIUM | – | MIC | 50 µg/mL (≈ 106 µM)
CCS(=O)(=O)Oc1ccc(C=NNC(=O)CSc2nc3ccc(Cl)cc3c(=O)n2-c2ccccc2)cc1 | Bacillus cereus | microbial growth, well diffusion | – | 20 µg/mL | inhibition zone | 2 mm
N=c1sc(C(=O)c2ccc(Nc3cnccn3)cc2)nn1-c1ccccc1 | Salmonella enterica | microbial growth, broth dilution | ATCC13076 TYPHIMURIUM | – | MIC | 100 µg/mL (≈ 267 µM)
O=C(O)c1ccc(NCc2cccc(O)c2O)cc1 | NCI-H69 | cell growth or viability, resazurin | – | 72 h | IC50 | 32.2 µM
N=c1sc(C(=O)c2ccc(Nc3cnccn3)cc2)nn1-c1ccc([N+](=O)[O-])cc1 | Salmonella enterica | microbial growth, broth dilution | ATCC13076 TYPHIMURIUM | – | MIC | 6.25 µg/mL (≈ 14.9 µM)
COc1ccccc1CNc1ccc(C(=O)O)cc1 | NCI-H69 | cell growth or viability, resazurin | – | 72 h | IC50 | > 100 µM
Cc1cccc2c(=O)n(-c3ccccc3)c(SCC(=O)NN=Cc3ccc(OS(C)(=O)=O)cc3)nc12 | Bacillus cereus | microbial growth, well diffusion | – | 20 µg/mL | inhibition zone | 2 mm
Cc1n[nH]c2ccc3nc(-c4ccc(C(=O)NCCN(C)C)cc4F)c4c(c3c12)CCCC4 | BJ | cell growth or viability | – | 72 h | GI50 | 2.21 µM
O=C(O)c1ccc(NCc2cc(Br)ccc2O)cc1 | NCI-H69 | cell growth or viability, resazurin | – | 72 h | IC50 | > 100 µM
COc1ccc(C=NNC(=O)CSc2nc3c(C)cccc3c(=O)n2-c2ccccc2)cc1OS(C)(=O)=O | Salmonella enterica | microbial growth, well diffusion | TYPHIMURIUM | 20 µg/mL | inhibition zone | 3 mm
CCc1nc(C(N)=O)c(Nc2ccc(N3CCC(N4CCN(C)CC4)CC3)c(OC)c2)nc1NC1CCOCC1 | BJ | cell growth or viability | – | 72 h | GI50 | > 10 µM
CCCS(=O)(=O)Oc1ccc(C=NNC(=O)CSc2nc3ccc(Cl)cc3c(=O)n2-c2ccccc2)cc1OC | Bacillus cereus | microbial growth, well diffusion | – | 20 µg/mL | inhibition zone | 2 mm
CC(C)c1ccc(/C=C2\N=C(SCC(=O)O)N(c3ccccc3)C2=O)cc1 | Bacillus cereus | microbial growth, broth dilution | ATCC14579 | – | MIC | 12 µg/mL (≈ 31.5 µM)
O=C(O)c1cn(C2CC2)c2cc(N3CCNCC3)c(F)cc2c1=O | Bacillus cereus | microbial growth, well diffusion | – | 20 µg/mL | inhibition zone | 5 mm
CN(C)CCNC(=O)c1ccc(-c2nc3ccc4[nH]ncc4c3c3c2CCCCC3)c(F)c1 | BJ | cell growth or viability | – | 72 h | GI50 | 6.58 µM
